The campaign covered roughly 2,300 compounds. About 25 (1%) were called active. The sample holds actives, similar compounds and a random draw of the others, so the mix is not that of the screen. Unmarked numbers belong to inactive results.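 The calls were made as follows: active = mean inhibition over three replicate wells above the hit threshold derived in the earlier primary screen (cut at about 45% in these data); inactive = the rest.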

The test system of the test is Hepatitis C virus core protein (core106 dimerization). The test is described as follows: inhibitors of HCV core protein dimerization, confirmation, biochemical, TR-FRET, triplicate (AID 2152).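 Also: 0% = DMSO wells and 100% = unlabelled core106 competitor control.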 Conditions: TR-FRET GST-/Flag-core106 dimerization, HTRF; at 5 µM; active compounds read high. A digest of the protocol:
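Test system – GST- and Flag-tagged HCV core106 peptides, dimerization via antibody TR-FRET · Amount – 17 nM Flag- plus 13.5 nM GST-core106 · Schedule – 4 h incubation, 22.5 °C · Compound dosing – one 5 µM dose, 0.5% DMSO · Detection – TR-FRET, 340 nm excitation, 671/617 nm emission · Reagent – Eu(K)-anti-GST plus XL665-anti-FLAG antibodies · Read-out basis – percent inhibition from emission ratio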
A general note: In TR-FRET formats the signal depends on donor and acceptor labels being close together.
As usually defined, the inhibition is the change of the read-out against control, counted positive when it falls. For the compound `COC(=O)c1ccc(Nc2cc(C)nc(-c3ccccc3O)n2)cc1`, the inhibition was 6.69%.
With `Cc1ccc(NC(=O)CN2C(=O)N/C(=C/c3ccco3)C2=O)cc1` the figure was -4.53%; with `Cc1ccc(OCC(=O)c2cc(C)c(C)cc2C)c([N+](=O)[O-])n1`, -9.54%; with `CC(C)C(C)(C#N)NC(=O)CSc1nc2scc(-c3ccco3)c2c(=O)n1-c1ccccc1` (stereo not given), -0.21%.
Consider `N#Cc1ccsc1NC(=O)COc1ccc(-c2nnco2)cc1`, for which the inhibition is 3.2%.
As to `COc1ccc(C2C(C#N)=C(N)SC(N)=C2C#N)cc1OC`, the inhibition is 2.28%.
With `COc1cccc2cc(/C(C)=N/Nc3nc(-c4cc(C)ccc4C)cs3)c(=O)oc12` the figure was 16.7%; with `N#C/C(=N\Nc1ccc(S(=O)(=O)N2CCc3ccccc32)cc1)C(N)=S`, -0.77%; with `COc1cccc(NC(=S)Nc2cc(C)cc(C)n2)c1`, 72.9% (active).
In the case of `N#Cc1ccc(C23CC4(C2)[C@H](CN(P(=O)(c2ccccc2)c2ccccc2)[C@@H]4c2ccccc2)C3c2ccc(Cl)nc2)cc1` (stereo not given in full), the inhibition is 8.04%.
With `O=c1nc2s/c(=C\c3ccco3)c(=O)n2nc1Cc1ccc(F)cc1` the figure was 14.3%; with `Cc1ccc(C2C(C#N)=C(N)Oc3c2sc2ccccc32)o1` (stereo not given), 14%.
Next, `O=C(COC(=O)c1cccc(S(=O)(=O)N2CCc3ccccc3C2)c1)NCc1ccco1`: 2.63%; `Cc1cc(Cl)ccc1OC(C)C(=O)Nc1ccc(S(=O)(=O)Nc2cnc3ccccc3n2)cc1` (stereo not given): -3.49%; `O=C(/C=C/c1ccc2ccccc2n1)N1CCN(c2ccccc2)CC1`: -3.48%.
Next, `O=C(Nc1ccc(N2CCCC2)c(Cl)c1)c1cccc(-c2cc3ccccc3oc2=O)c1`: -5.08%; `COc1cccc2c1NC(C(=O)O)C1CC=CC21` (stereo not given): 8.1%; `CCOc1ccc(C2C(C#N)=C(N)SC(N)=C2C#N)cc1OCC`: 31.4%.
With `Cc1cccc(N(C)S(=O)(=O)c2ccc3c(c2)C(C)(C)C(=O)N3C)c1`, the inhibition is 4.84%.
Consider `CCOC(=O)c1cccc(NC(=O)C2CCCN(c3nnc(N4CCCC4=O)s3)C2)c1` (stereo not given), for which the inhibition is -7.1%.
For the compound `COc1ccc(C2CC(c3ccccc3)=NN2c2ccc(/C=N/NC(=O)c3ccncc3)cc2)cc1` (stereo not given), the inhibition is -1.14%.
Consider `O=C(NCCN1C(=O)S/C(=C\c2ccc(Cl)c(Cl)c2)C1=O)c1ccc2c(c1)C(=O)N(Cc1ccncc1)C2=O`, for which the inhibition is 6.43%.
With `COc1ccc(-n2c(-c3ccccc3)nc(=S)c3c2CCCC3)cc1` the figure was 33.8%; with `O=C1c2ccccc2C(Nc2ccc3c(c2)OCO3)N1Cc1ccc2c(c1)OCO2` (stereo not given), -1.13%.
With `COc1cccc(/C=N/NC(=O)c2nc(-c3ccccc3)cc(-c3ccccc3)n2)c1` the figure was 6.79%.
With `COc1ccccc1CCNC(=O)c1cc(-c2ccccn2)nc2ccc(Br)cc12` the figure was -9.45%; with `COc1ccc(N2CCN(C(=O)c3ccc4c(c3)NC(=O)C(CSCc3ccc(C)cc3)N4)CC2)cc1` (stereo not given), 27%.
Turning to `Cc1ccccc1N1C(S)=C(C#N)C(=O)NC1c1ccco1` (stereo not given), the inhibition was 9.88%.
With `O=C(NCc1ccco1)C(c1ccco1)N(C(=O)Cn1nnc2ccccc21)c1ccc2c(c1)CCC2` (stereo not given) the figure was 6.56%; with `CCCCc1nc2sc3c(SCC(=O)NCc4ccco4)ncnc3c2c2c1CCC2`, 52.8% (active).
Next, `CC1CCc2sc(C(=O)N/N=C/c3ccc([N+](=O)[O-])cc3)cc2C1` (stereo not given): -11.5%; `CC(=O)Nc1ccc(NC(=O)c2ccc(COc3ccccc3)cc2)cc1`: -12.8%; `COc1ccccc1/C=C/C=c1\sc2nc(=O)c(Cc3ccccc3)nn2c1=O`: 46.4% (active).
Next, `COC(=O)c1ccccc1NC(=O)CN1C(=O)C2CCCN2c2ncc(Cl)cc21` (stereo not given): 4.11%.
Regarding `Cc1ccc(C)c(N2CCN(C(=O)CSc3ccsc3[N+](=O)[O-])CC2)c1`, the inhibition is 12.5%.
Next, `O=C1c2c(O)cccc2Cc2cccc(O)c21`: 53.6% (active); `CN(CC(=O)Nc1ccc(F)cc1)C(=O)c1cc(-c2ccco2)nc2ccccc12`: 13.3%.
As to `Cc1ccc(C2C(C#N)=C(N)SC(N)=C2C#N)c(C)c1`, the inhibition is 58% (active).
As for `Cc1ccc(Cn2c(SCC(=O)Nc3cc(C)on3)nc3ccccc3c2=O)cc1`, the inhibition was 9.61%.
Next, `O=c1ccc2c(-c3ccccc3)c3ccc(O)cc3oc-2c1`: -13.9%; `COc1ccc(/C=N/NC(=O)c2nn(-c3ccc(Cl)cc3)c(=O)c3c(N)scc23)cc1`: 9.33%; `Cc1nc2nc(SCC(=O)NCCCN3CCCCCC3)nn2c(C)c1Cc1ccccc1`: 13.3%.
Next, `O=C(NCc1ccco1)C1Cc2ccccc2CN1S(=O)(=O)c1ccccc1F` (stereo not given): 18.4%.
With `CC(C)(C)C(=O)COC(=O)c1c2c(nc3ccccc13)CCC2` the figure was -3.89%; with `O=Cc1cn(-c2ccccc2)nc1-c1cc2c(ccc3ccccc32)oc1=O`, -0.21%; with `Cc1sccc1C1C(C#N)=C(N)SC(N)=C1C#N`, 32.6%.
Turning to `COc1ccc(/C=N\NS(=O)(=O)c2ccc(Cl)cc2)cc1COc1ccccc1[N+](=O)[O-]`, the inhibition is -7.14%.
With `COC/C=C/C1=CC2=CC(=O)C(C)(OC(=O)c3cnc4ccccc4n3)C(=O)C2=CN1Cc1ccc(OC)cc1` (stereo not given) the figure was 2.72%; with `COc1ccccc1N1CCN(C(=O)c2ccc3c(c2)NC(=O)C(CSCc2ccccc2C)N3)CC1` (stereo not given), 25.3%; with `CSc1nc(SCC(=O)NCc2ccco2)c2c3c(sc2n1)CN(C)CC3`, 20.1%.
Turning to `CC1(OC(=O)CCc2ccccc2)C(=O)C=C2C=C(c3ccc(C#N)cc3)N(c3ccccc3)C=C2C1=O` (stereo not given), the inhibition was 1.14%.
In the case of `CCN(CC(=O)Nc1c(F)cccc1F)C(=O)c1cccc(-n2cccc2)c1`, the inhibition was 3.91%.
As to `O=C1C(Cc2ccccc2)S/C(=N/N=C/c2ccco2)N1c1ccccc1` (stereo not given), the inhibition is -8.03%.
Next, `O=C(c1ccco1)N1CCN(c2nc(C3CC3)nc3c2nnn3Cc2ccccc2Cl)CC1`: -2.25%; `Cc1ccc2nc(N3CCN(S(=O)(=O)c4ccc5c(c4)OCCO5)CC3)c(C#N)cc2c1`: 14.6%.
Next, `Cc1[nH]c2ccccc2c1CCNC(=O)c1ccc2c(c1[N+](=O)[O-])C(=O)c1ccccc1C2=O`: -6.67%; `COc1ccccc1NS(=O)(=O)c1cc(NC(=O)Nc2ccc(Cl)cc2Cl)ccc1N1CCCCC1`: -5.21%; `Cc1cccc(N2CSC3=C(C#N)C(c4ccc(C)o4)CC(=O)N3C2)c1` (stereo not given): 50.5% (active).
For the compound `Cc1ccc2nc(C)cc(C(=O)OCC(=O)c3ccc(Cl)c([N+](=O)[O-])c3)c2c1`, the inhibition is -4.97%.
As for `Cc1ccc(C)c(NC(=O)CSc2nc3nc(-c4cccs4)cc(C(F)(F)F)c3c(=O)[nH]2)c1`, the inhibition was 4.9%.
Turning to `CN1CCc2c(sc3c2c(=O)n(-c2ccccc2)c2nnc(SCc4ccccc4)n32)C1`, the inhibition was 3.83%.
As for `Cc1cc(C)c(S(=O)(=O)N2CCOC2CNC(=O)C(=O)NCCc2ccc(S(N)(=O)=O)cc2)c(C)c1` (stereo not given), the inhibition was -0.31%.
As to `COc1ccccc1/C=c1\sc2nc(-c3ccco3)nn2c1=O`, the inhibition was 8.15%.
Next, `Cc1ccc(O)c(N=CC2=C(O)c3ccccc3C2=O)c1`: 7.52%.
For `CCn1cc([N+](=O)[O-])c(C(=O)N2N=C(c3cccc4ccccc34)CC2c2ccccc2O)n1` (stereo not given), the inhibition is 7.15%.
Next, `CC1(C)Cc2c(C#N)c(N3CCN(C(=O)c4ccccc4Cl)CC3)nc(-c3ccco3)c2CS1`: 16.3%; `COc1ccc(/C=C/C(=O)Nc2cc(C)nn2-c2nc3ccccc3n2Cc2cccc([N+](=O)[O-])c2)cc1`: -5.15%.
With `N#Cc1c(-c2cccc(F)c2)cc(-c2ccccc2)nc1Br` the figure was 9.78%; with `O=C1CCCC2=C1C(c1cn(-c3ccccc3)nc1-c1cccs1)c1c([nH]c(=O)[nH]c1=O)N2` (stereo not given), 0.06%; with `Cc1ccc(C2CC(=O)N3CN(c4ccc(Br)cc4)CSC3=C2C#N)o1` (stereo not given), -1.74%.
With `COc1cccc(-n2c(SCC(=O)Nc3cc(C)on3)nc3c([nH]c4ccccc43)c2=O)c1` the figure was -2.22%.
For `O=c1cc(-c2ccccc2Cl)c2c([nH]1)CCC2`, the inhibition was -2.22%.
With `Cc1ccc(NC(=O)N(Cc2ccc3c(c2)OCO3)Cc2cc3cc4c(cc3[nH]c2=O)OCCO4)cc1` the figure was 2.67%; with `Cc1ccccc1N1CC(C(=O)Nc2nnc(SCc3ccccn3)s2)CC1=O` (stereo not given), 0.24%.
With `O=c1c2ccccc2nc2sc3ccccc3n12` the figure was -1%.
Turning to `COc1ccc2c(c1[N+](=O)[O-])CCC/C2=N/OC(=O)c1ccccc1SC`, the inhibition is -1.21%.
Next, `N#CC1=C(N)SC(N)=C(C#N)C1c1ccnc2ccccc12`: 46.8% (active); `CN(CC(=O)Nc1c(Cl)cccc1Cl)C(=O)c1cccc(-n2cccc2)c1`: 2.1%; `COc1ccc(NC(=O)NNC(=O)COc2ccc3cc(Br)ccc3c2)c(OC)c1`: 0.29%.
Consider `O=C(Nc1ccc(N2CCCC2)c(Cl)c1)c1ccc2c(c1)OCCO2`, for which the inhibition is -0.93%.
Regarding `C=CCn1nnc2sc3c(c2c1=O)CCC(C)C3` (stereo not given), the inhibition is -1.29%.
As for `Cc1cc(C(=O)OCC(=O)c2cccc([N+](=O)[O-])c2)c2cccc(C)c2n1`, the inhibition is 13.6%.
Regarding `COc1ccc(-c2cc(C(=O)Nc3sc4c(c3C#N)CCCC4)c3ccccc3n2)cc1OC`, the inhibition was -1.02%.
As for `Cc1ccc(-c2csc(N3N=C(c4ccccc4)/C(=C\c4ccc(N(C)C)cc4)C3=O)n2)cc1`, the inhibition is 1.99%.
`COc1ccc(CC(=O)Nc2ccc(-c3nnc(-c4ccccc4)o3)cc2)cc1OC`: the inhibition was 56.3% (active).

The values are drawn from PubChem BioAssay AID2152 (The Scripps Research Institute Molecular Screening Center, 2009).
